{"data": "Assay results pooled from the literature", "mode": "inhibitor", "rep main protease": "Replicase polyprotein 1ab, main protease (rep, Severe acute respiratory syndrome coronavirus 2, UniProt P0DTD1)", "rep papain-like protease": "Replicase polyprotein 1ab, papain-like protease (rep, Severe acute respiratory syndrome coronavirus 2, UniProt P0DTD1)", "note": "Lines come from different studies, so protocols differ."}
{"SMILES": "NC(=S)NNc1ccc(S(N)(=O)=O)cc1", "target": "rep main protease", "test": "enzyme activity", "setting": "20 µM", "inhibition [%]": 42.1}
{"SMILES": "CC(C)=CCc1cc(-c2oc3cc(O)cc(O)c3c(=O)c2O)ccc1O", "target": "rep papain-like protease", "test": "enzyme activity", "setting": "8 µM", "inhibition [%]": 59.9}
{"SMILES": "COc1ccc(/C=C\\C(=O)NC(=S)Nc2ccc(S(=O)(=O)NC(N)=O)cc2)cc1OC", "target": "rep main protease", "test": "enzyme activity", "setting": "100 µg/mL", "inhibition [%]": 0}
{"SMILES": "Cc1cccc(NC2CS(=O)(=O)CC2O)c1 (stereo not drawn)", "target": "rep main protease", "test": "enzyme activity", "setting": "20 µM", "inhibition [%]": 7.43}
{"SMILES": "Cc1ccc(NC(=O)c2cc3c(=O)n4cccc(C)c4nc3n2C)cc1Cl", "target": "rep main protease", "test": "enzyme activity", "setting": "1 mM", "inhibition [%]": 75}
{"SMILES": "O=C(NC[C@H](NC(=O)c1cncc2sccc12)c1ccc2ccccc2c1)c1cocn1", "target": "rep main protease", "test": "enzyme activity", "setting": "5 µM", "inhibition [%]": 19.1}
{"SMILES": "Cc1cccc2cc(/C=N\\c3ccc(-c4nc5ccccc5[nH]4)cc3)c(Cl)nc12", "target": "rep papain-like protease", "test": "enzyme activity", "setting": "10 µM", "inhibition [%]": 10.1}
{"SMILES": "CCC(CC)COC(=O)[C@H](C)N[P@](=O)(OC[C@H]1O[C@@](C#N)(c2ccc3c(N)ncnn23)[C@H](O)[C@@H]1O)Oc1ccccc1", "target": "Replicase polyprotein 1ab, polymerase (rep, Severe acute respiratory syndrome coronavirus 2, UniProt P0DTD1)", "test": "enzyme activity in cells", "system": "HEK-293T", "setting": "10 µM", "inhibition [%]": 87}
{"SMILES": "Cc1cc(O)c2c(c1)C(=O)C=CC2=O", "target": "rep main protease", "test": "enzyme activity", "setting": "10 µM", "inhibition [%]": 103}
{"SMILES": "O=C(CCc1ccc(O)cc1)c1c(O)cc(O)cc1O[C@@H]1O[C@H](CO)[C@@H](O)[C@H](O)[C@H]1O", "target": "rep main protease", "test": "enzyme activity, FRET", "setting": "10 µM, 10 min", "inhibition [%]": "25 to 50"}
{"SMILES": "COc1cccc2c1C(=O)C(C(C)=O)=CC2=O", "target": "rep main protease", "test": "enzyme activity", "setting": "0.1 µM", "inhibition [%]": 35.2}
{"SMILES": "Cc1cc(NC(=O)c2cc3c(=O)n4cccc(C)c4nc3n2C)ccc1Br", "target": "rep main protease", "test": "enzyme activity", "setting": "100 µM", "inhibition [%]": 59}
{"SMILES": "C[C@@H]1O[C@@H](O[C@@H]2[C@@H](O)[C@H](OCCc3ccc(O)c(O)c3)O[C@H](CO)[C@H]2OC(=O)/C=C/c2ccc(O)c(O)c2)[C@H](O)[C@H](O)[C@H]1O", "target": "rep main protease", "test": "enzyme activity", "setting": "10 µM", "inhibition [%]": 34.6}
{"SMILES": "NC(=O)c1ccc(/C=C/C(=O)N2CCC[C@@]3(CCN(C(=O)[C@@H]4CC(=O)NC(=O)N4)C3)C2)cc1", "target": "rep main protease", "test": "enzyme activity", "setting": "5 µM", "inhibition [%]": 14.7}
{"SMILES": "COc1cc(C)cc2c1C(=O)C=CC2=O", "target": "rep main protease", "test": "enzyme activity", "setting": "0.1 µM", "inhibition [%]": -4.4}
{"SMILES": "O=C(O)[C@]1(O)C[C@@H](O)[C@@H](O)[C@H](O)C1", "target": "rep main protease", "test": "enzyme activity, FRET", "setting": "10 µM, 10 min", "inhibition [%]": "< 25"}
{"SMILES": "CCN(CC)C(=S)SSC(=S)N(CC)CC", "target": "rep main protease", "test": "enzyme activity, fluorescence", "setting": "10 µM, pH 7.2", "inhibition [%]": 100}
{"SMILES": "NC(=O)c1c[nH]c(Cc2ccccc2)cc1=O", "target": "rep main protease", "test": "enzyme activity", "setting": "20 µM", "inhibition [%]": 10.9}
{"SMILES": "O=C1NCc2c1cccc2C(=O)N[C@H](CNC(=O)c1ccnc2[nH]ncc12)c1ccccc1", "target": "rep main protease", "test": "enzyme activity", "setting": "5 µM", "inhibition [%]": 10}
{"SMILES": "Cc1ccc2nc(Cl)c(/C=N/NC(=O)c3ccncc3)cc2c1", "target": "rep papain-like protease", "test": "enzyme activity", "setting": "10 µM", "inhibition [%]": 9.2}
{"SMILES": "CN(C(=O)[C@H](Cc1ccccc1)NC(=O)[C@@H](NC(=O)OCc1ccccc1)C(C)(C)C)N(C#N)CCC(N)=O", "target": "rep main protease", "test": "enzyme activity, fluorescence", "setting": "50 µM, pH 7.2", "inhibition [%]": 100}
{"SMILES": "O=C(O)[C@H]1O[C@@H](Oc2cc3oc(-c4ccc(O)cc4)cc(=O)c3c(O)c2O)[C@H](O)[C@@H](O)[C@@H]1O", "target": "rep main protease", "test": "enzyme activity", "setting": "10 µM", "inhibition [%]": 18.9}
{"SMILES": "N#CC(c1ccc2c(c1)OCO2)N(Cc1ccccc1)C(=O)c1sc2ccccc2c1Cl (stereo not drawn)", "target": "rep main protease", "test": "enzyme activity", "setting": "20 µM", "inhibition [%]": 8.09}
{"SMILES": "Cc1cc(OCc2ccccc2)c2c(c1)C(=O)C=CC2=O", "target": "rep main protease", "test": "enzyme activity", "setting": "1 µM", "inhibition [%]": 91.1}
{"SMILES": "Cn1c(C(=O)Nc2ccc(Cl)cc2)cc2c(=O)n3ccccc3nc21", "target": "rep main protease", "test": "enzyme activity", "setting": "1 µM", "inhibition [%]": 7.4}
{"SMILES": "Oc1ccc([C@H]2COc3cc(O)ccc3C2)cc1", "target": "rep main protease", "test": "enzyme activity", "setting": "50 µM", "inhibition [%]": 18.5}
{"SMILES": "COC(=O)C1=CO[C@@H](O[C@@H]2O[C@H](CO)[C@@H](O)[C@H](O)[C@H]2O)[C@@H]2[C@@H](C)[C@@H](O)C[C@H]12", "target": "rep main protease", "test": "enzyme activity", "setting": "100 µM", "inhibition [%]": 10.6}
{"SMILES": "CCOC(=O)COc1cc(C)cc2c1C(=O)C=CC2=O", "target": "rep main protease", "test": "enzyme activity", "setting": "0.1 µM", "inhibition [%]": 29.6}
{"SMILES": "COc1cc(C[C@@H](C)[C@@H](C)Cc2cc(O)c(OC)c(OC)c2)cc(O)c1OC", "target": "rep papain-like protease", "test": "enzyme activity, FRET", "setting": "8 µM", "inhibition [%]": 51.4}
{"SMILES": "C/C=C1\\C(OC2OC(CO)C(O)C(O)C2O)OC=C(C(=O)OC)C1CC(=O)OCCc1ccc(O)c(O)c1 (stereo not drawn)", "target": "rep main protease", "test": "enzyme activity", "setting": "20 µM", "inhibition [%]": 93.8}
{"SMILES": "C[C@@H]1O[C@@H](OC[C@H]2O[C@@H](OCCc3ccc(O)c(O)c3)[C@H](OC(=O)/C=C/c3ccc(O)c(O)c3)[C@@H](O)[C@@H]2O)[C@H](O)[C@H](O)[C@H]1O", "target": "rep papain-like protease", "test": "enzyme activity", "setting": "50 µM", "inhibition [%]": 2.5}
{"SMILES": "O=c1oc2c(O)c(O)cc3c(=O)oc4c(O)c(O)cc1c4c23", "target": "rep main protease", "test": "enzyme activity, FRET", "setting": "10 µM, 10 min", "inhibition [%]": "> 50"}
{"SMILES": "Cc1ccc2nc(Cl)c(/C=N/c3cccc([N+](=O)[O-])c3)cc2c1", "target": "rep papain-like protease", "test": "enzyme activity", "setting": "100 µM", "inhibition [%]": 21.7}
{"SMILES": "CC(=O)N[C@H](CCCCN)C(=O)N[C@H](Cc1c[nH]c2ccccc12)C(=O)N[C@H](CO)C(=O)N[C@H](Cc1ccc(O)cc1)C(=O)N[C@H](CCC(N)=O)C(=O)N1CCC[C@@H]1C(=O)N[C@@H](C(=O)N[C@H](Cc1c[nH]c2ccccc12)C(=O)N[C@H](CC(=O)O)C(=O)N[C@H](Cc1c[nH]c2ccccc12)C(=O)N[C@@H](C(=O)N[C@H](Cc1c[nH]c2ccccc12)C(=O)N[C@H](CO)C(=O)N[C@H](CCC(=O)O)C(=O)N[C@H](Cc1c[nH]cn1)C(=O)N[C@H](C)C(=O)N[C@H](CCCNC(=N)N)C(N)=O)[C@H](C)O)[C@H](C)O", "target": "rep main protease", "test": "enzyme activity, fluorescence", "setting": "140 µM", "inhibition [%]": 100}
{"SMILES": "Cn1c(C(=O)Nc2ccc3c(c2)OCCO3)cc2c(=O)n3ccccc3nc21", "target": "rep main protease", "test": "enzyme activity", "setting": "100 µM", "inhibition [%]": 71}
{"SMILES": "C=C1C(=O)OC2C1C(O)CC1(C)C(O)CCC(C=O)C21 (stereo not drawn)", "target": "rep main protease", "test": "enzyme activity", "setting": "20 µM", "inhibition [%]": -62}
{"SMILES": "CC(C)C[C@H](NC(=O)[C@@H](NC(=O)OCc1ccccc1)C(C)(C)C)C(=O)N(C)N(C#N)CCC(N)=O", "target": "rep main protease", "test": "enzyme activity, fluorescence", "setting": "50 µM, pH 7.2", "inhibition [%]": 100}
{"SMILES": "c1cc(CN2CCCNCCNCCCNCC2)ccc1CN1CCCNCCNCCCNCC1", "target": "rep main protease", "test": "enzyme activity in cells", "system": "HEK-293T", "setting": "20 µM", "inhibition [%]": -0.49}
{"SMILES": "CCc1ccc(C2C(c3ccccc3)=C(O)C(=O)N2c2ccc(Cl)cc2)cc1 (stereo not drawn)", "target": "rep main protease", "test": "enzyme activity", "setting": "20 µM", "inhibition [%]": 16.8}
{"SMILES": "O=C1C=CC(=O)c2c(O)cccc21", "target": "rep main protease", "test": "enzyme activity", "setting": "10 µM", "inhibition [%]": 102}
{"SMILES": "C/N=c1\\nc(-c2ccccc2)n(-c2ccccc2)s1", "target": "rep main protease", "test": "enzyme activity", "setting": "20 µM", "inhibition [%]": 96.7}
{"SMILES": "CC[PH](CC)(CC)[Au][S][C@@H]1O[C@H](COC(C)=O)[C@@H](OC(C)=O)[C@H](OC(C)=O)[C@H]1OC(C)=O", "target": "rep main protease", "test": "enzyme activity", "setting": "20 µM", "inhibition [%]": 100}
{"SMILES": "COCOc1cc(C)cc2c1C(=O)C=CC2=O", "target": "rep main protease", "test": "enzyme activity", "setting": "0.1 µM", "inhibition [%]": 3}
{"SMILES": "Clc1nc2ccccc2cc1/C=N\\c1ccc(-c2nc3ccccc3[nH]2)cc1", "target": "rep papain-like protease", "test": "enzyme activity", "setting": "100 µM", "inhibition [%]": 25.3}
{"SMILES": "O=C(/C=C/c1ccc(O)c(O)c1)OC1CC(OC(=O)/C=C/c2ccc(O)c(O)c2)(C(=O)O)CC(O)C1O (stereo not drawn)", "target": "rep papain-like protease", "test": "enzyme activity", "setting": "50 µM", "inhibition [%]": 14.4}
{"SMILES": "COc1cc(O)cc(/C=C/c2ccc(O)cc2)c1", "target": "rep main protease", "test": "enzyme activity", "setting": "20 µM", "inhibition [%]": 38.1}
{"SMILES": "Oc1cc2c(cc1O)[C@H]1c3ccccc3CN[C@@H]1CC2 (racemic)", "target": "rep main protease", "test": "enzyme activity", "setting": "20 µM", "inhibition [%]": -15.1}
{"SMILES": "Cc1cccn2c(=O)c3cc(C(=O)Nc4ccc(N(C)C)cc4)n(C)c3nc12", "target": "rep main protease", "test": "enzyme activity", "setting": "1 µM", "inhibition [%]": 3.5}
{"SMILES": "O=C1C=CC(=O)c2ccccc21", "target": "rep main protease", "test": "enzyme activity", "setting": "10 µM", "inhibition [%]": 97.7}
{"SMILES": "CCc1ccc(NC(=O)c2cc3c(=O)n4ccccc4nc3n2C)cc1", "target": "rep main protease", "test": "enzyme activity", "setting": "1 µM", "inhibition [%]": 11}
{"SMILES": "COc1c(O)cc(O)c2c(=O)cc(-c3ccccc3)oc12", "target": "rep main protease", "test": "enzyme activity", "setting": "100 µM", "inhibition [%]": 3.6}
